Compound activity deposited in PubChem by several laboratories.
Most compounds without a hit are left out; they make up all but 2.2% or so of the library.
CendR NRP1 mod: NRP-1/CendR interaction modulation; O14786; FAM-RPARPAR peptide binding to NRP-1, fluorescence polarization; inhibition, % at 25 µM; 360,000 tested, 0.85% active;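 active = inhibition or corrected inhibition above about 18%, plus a signal ratio from 0.5 to 1.5, limit read from the data, passing the limit was not always enough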
Exocytosis inh: lytic granule exocytosis inhibition. inhibition, % at 10 µM. 360,000 tested, 0.66% active. TALL-104 LAMP-1 surface exposure, flow cytometry; cells stimulated with thapsigargin and PMA. AID 651702;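 active = inhibition above about 55%, limit read from the data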
ARFGAP1 inh: rat ARFGAP1 inhibition. Q62848. Arfgap1-stimulated ARF1 GTP hydrolysis, GDP FP detection. inhibition, % at 16.5 µM. 360,000 tested, 0.26% active. AID 651572;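 active = inhibition above a per-plate limit, mean inhibition of low control wells plus 3 SD, cut at about 25% in these data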
Target sequence (Q62848 1-136 limits assumed): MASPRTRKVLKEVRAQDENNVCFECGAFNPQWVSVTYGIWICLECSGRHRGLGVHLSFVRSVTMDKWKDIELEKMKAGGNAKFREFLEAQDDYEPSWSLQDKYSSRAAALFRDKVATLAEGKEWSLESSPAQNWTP
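Material: truncated rat Arfgap1 GAP domain; Incubation: compound-enzyme preincubation 20 min, reaction 120 min, detection 60 min, 25 °C; Read-out: percent inhibition of Arfgap1-stimulated GTP hydrolysis; Technique: FP, GDP Alexa 633 tracer displaced from anti-GDP antibody, 620/688 nm; Controls: No-Arfgap1 wells (100%) versus DMSO full-reaction wells (0%); Replication: single well per compound.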
V-ATPase pH: regulators of yeast V-ATPase proton transport; S. cerevisiae, pHLuorin cytosolic pH fluorescence; response, % at 10 µM; 350,000 tested, 0.37% active; AID 504577; in the data active = response mostly above about 7.3%, no sharp cut-off; inactive = mostly below about 5.4%; note: actives read high
ASAP1 inh: inhibitors of human ASAP1 ArfGAP activity; 360,000 tested, 0.19% active; inhibition, % at 16.5 µM; AID 624377; ASAP1-stimulated ARF1 GTP hydrolysis, GDP FP detection; Q9ULH1; in the data active = inhibition above about 25%
Target sequence (Q9ULH1 325-724 limits assumed): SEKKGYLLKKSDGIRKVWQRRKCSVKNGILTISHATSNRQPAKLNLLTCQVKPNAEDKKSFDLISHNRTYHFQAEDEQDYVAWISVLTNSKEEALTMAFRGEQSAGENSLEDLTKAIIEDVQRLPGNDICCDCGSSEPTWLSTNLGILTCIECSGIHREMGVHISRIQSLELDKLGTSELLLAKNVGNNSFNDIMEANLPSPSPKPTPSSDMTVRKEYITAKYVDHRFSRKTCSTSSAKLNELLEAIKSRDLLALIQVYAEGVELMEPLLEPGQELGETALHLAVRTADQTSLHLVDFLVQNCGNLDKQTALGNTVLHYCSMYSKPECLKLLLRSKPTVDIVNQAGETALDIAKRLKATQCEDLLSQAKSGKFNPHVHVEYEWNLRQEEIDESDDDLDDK
Exocytosis CP01: blocks lytic granule exocytosis; shares compounds with Exocytosis inh; TALL-104 cells, LAMP-1 externalization, flow cytometry; stimulated with PMA plus thapsigargin; inhibition, % at 10 µM; 1,500 tested, 11% active; AID 651954; in the data active = inhibition above about 60%
Large screens that a line does not name were inactive (follow-up assays come after a bar, where shown).

CCOC(=O)N[C@@H](CC(C)C)C(=O)N1CCC[C@H]1C(=O)NCc1ccccc1	none (no result: CendR NRP1 mod, Exocytosis inh, V-ATPase pH)
CN(CCCC1CCCC1)C(=O)c1cc(COc2ccc(F)c(F)c2)on1	Exocytosis inh 68 | Exocytosis CP01 inactive
O=C(CCCc1ccccc1)Nc1ccnn1C1CCN(Cc2ccccc2)CC1	Exocytosis inh 64 | Exocytosis CP01 inactive
COCc1[nH]nc2c1C(c1ccc(C)cc1)N(c1ccc(OC)cc1)C2=O (centres undefined)	none (no result: CendR NRP1 mod, Exocytosis inh, V-ATPase pH)
Cc1ccc(/C(N)=N/OC(=O)C(C)c2ccc([N+](=O)[O-])cc2)cc1 (centres undefined)	none
CCOC(=O)N1CCN(CC(O)COc2c(C)cc(C)cc2C)CC1 (centres undefined)	Exocytosis inh 62 (no result: V-ATPase pH) | Exocytosis CP01 inactive
CCN(CC)CCCNc1nc2ccccc2c2[nH]c3ccc(OC)cc3c12	none
CN(C)c1ccc(C(C(=O)NCC2CCCO2)N(C(=O)c2snc(C(N)=O)c2N)c2ccc3c(c2)OCO3)cc1 (centres undefined)	Exocytosis inh 72 | Exocytosis CP01 inactive
CCOc1cccc(-c2nnc3n2N=C(c2cc(OC)ccc2OC)CS3)c1	Exocytosis inh 75 | Exocytosis CP01 inactive
COc1ccccc1-c1ccc2nnc(SC)n2n1	none
N#Cc1cc(O)c(-n2nnc3ccccc32)cc1C#N	none
c1ccc(CCN2CCN=C2Nc2ccccc2)cc1	none
CN1[C@@H](COCc2ccccc2)C=CS1(=O)=O	none (no result: V-ATPase pH)
Cc1cccc(/C=C/C(=O)c2ccc([N+](=O)[O-])o2)c1	none
COC(=O)[C@]12C[C@H](CC(=O)NCc3ccc(OC)c(OC)c3)C(=O)N(Cc3ccc4c(c3)OCO4)C1=C[C@H](COCc1ccccc1)O[C@@H]2C	none (no result: CendR NRP1 mod, Exocytosis inh, V-ATPase pH)
O=C(Cc1c[nH]c2ccccc12)Nc1ccc(Nc2ccncc2)cc1	none (no result: CendR NRP1 mod, Exocytosis inh, V-ATPase pH)
CCc1ccc(CNC(=O)C2CCCN(c3nnc(C)c4c(C)n(-c5ccccc5)nc34)C2)cc1 (centres undefined)	Exocytosis inh 58 | Exocytosis CP01 87
CCOc1ccccc1CNC(=O)CCn1ccc2cc(S(=O)(=O)N3CCCCC3)ccc21	Exocytosis inh 62 | Exocytosis CP01 inactive
Cc1nn(C)cc1C(C)NC(=O)c1cc(COc2cccc3cnccc23)on1 (centres undefined)	none
CC(C)(C)C(=O)c1c(N)[nH]c(C(=O)c2ccccc2)c1-c1ccccc1	none (no result: CendR NRP1 mod, Exocytosis inh, V-ATPase pH)
COc1ccc(C(=O)C2CCCN(C(=O)c3cccnc3OC)C2)cc1F (centres undefined)	Exocytosis inh 76.7 | Exocytosis CP01 inactive
N#Cc1cc(Oc2cccc3cccnc23)c(-n2nnc3ccccc32)cc1C#N	Exocytosis inh 99 | Exocytosis CP01 inactive
CC(=O)N1C[C@@H](CO)[C@@H]2C[C@H]1c1ccccc1N2C	none (no result: CendR NRP1 mod, Exocytosis inh, V-ATPase pH)
CCOc1ccc2nc(SC3CC(=O)N(c4ccc(OC)cc4OC)C3=O)sc2c1 (centres undefined)	Exocytosis inh 62 | Exocytosis CP01 inactive
Fc1cccc(-c2cncc(N3CCN(CCN4CCCC4)CC3)n2)c1	Exocytosis inh 59 (no result: V-ATPase pH) | Exocytosis CP01 inactive
O=C(CCc1cn2ccccc2n1)NC1CCCc2c1cnn2-c1ccccc1F (centres undefined)	none
COCCn1c(SC(C)C(=O)NCC2CCCO2)nc2sc3c(c2c1=O)CCC3 (centres undefined)	Exocytosis inh 59 | Exocytosis CP01 inactive
COc1ccc(S(=O)(=O)Nc2ccc(N3CCOCC3)cc2)cc1Br	none
COc1ccccc1N(C)S(=O)(=O)c1ccc(Cl)c(C(=O)OCc2c(C)noc2C)c1	Exocytosis inh 76 | Exocytosis CP01 inactive
Cc1cccc(NC(=O)CNC(=O)[C@H](CCc2ccccc2)NC(=O)[C@H]2O[C@@H](n3cnc4c(N)ncnc43)[C@H](O)[C@@H]2O)c1C	none (no result: CendR NRP1 mod, Exocytosis inh, V-ATPase pH)
Cc1cc(=O)oc2cc(OCc3ccccc3)ccc12	none
CCOC(=O)c1ccc(NC(=O)c2ccc(C)c(S(=O)(=O)N3CCOCC3)c2)cc1	Exocytosis inh 76 | Exocytosis CP01 74
Cc1ccc(C)c(CN2CCC(CNC(=O)Nc3ccc(Br)cc3F)CC2)c1	none
COc1cc(O)c(C(CC(=O)N2CCCC(C)C2)c2cc(OC)c(OC)c(OC)c2)c(OC)c1 (centres undefined)	Exocytosis inh 58 | Exocytosis CP01 inactive
Cn1c(=O)c2c(nc(N3CCN(c4ccccc4)CC3)n2CCCc2ccccc2)n(C)c1=O	Exocytosis inh 74 | Exocytosis CP01 inactive
O=C(CCC(=O)N1CCN(c2ccccc2F)CC1)c1ccc(F)cc1	none
COc1ccc(OC)c(Nc2nc(C3CC3)nc3c2nnn3Cc2ccccc2)c1	Exocytosis inh 60 | Exocytosis CP01 inactive
Cc1ccccc1CNC(=O)C1CCCN(c2nnc(C)c3c(C)n(-c4ccccc4)nc23)C1 (centres undefined)	Exocytosis inh 74 | Exocytosis CP01 inactive
CCOc1ccccc1N(CC(=O)NC1CCCCC1)S(=O)(=O)c1ccccc1	Exocytosis inh 70 | Exocytosis CP01 inactive
COC(=O)c1sccc1NC(=S)Nc1cccc(F)c1	none
O=C(NCc1ccccc1)C1CCCN(C(=O)NCc2ccccc2)C1 (centres undefined)	none
C=CCn1c(SCC(=O)Nc2cc(C)c(Cl)cc2OC)nnc1-c1ccco1	none
Cc1ccc(NC(=O)C(OC(=O)c2ccccc2Cl)c2ccccc2)cc1Cl (centres undefined)	none
COc1ccc(N(CC(=O)NC(C)c2ccccc2)S(=O)(=O)c2ccc(C)cc2)cc1 (centres undefined)	Exocytosis inh 87 | Exocytosis CP01 inactive
FC(F)(F)c1cc(CCN2C(=S)NC[C@@H]2Cc2ccccc2)cc(C(F)(F)F)c1	none
CCc1c(C)c(C#N)c2nc3ccccc3n2c1Nc1c(C)n(C)n(-c2ccccc2)c1=O	Exocytosis inh 64 | Exocytosis CP01 inactive
Cc1cccc(NC(=O)CCN2CCN(C)CC2)c1	none
CSc1ncnc2c1ncn2CCCNCCCN1CCCC1=O	none
CCCN1CCC(NCc2cn(C)nc2-c2ccc(Oc3ccccc3)cc2)CC1	Exocytosis inh 77 | Exocytosis CP01 inactive
COc1ccc2nc3c(c(-c4ccccc4)c2c1)CCC3	Exocytosis inh 66 | Exocytosis CP01 inactive
CCC1(c2ccccc2)NC(=O)N(CC(=O)Nc2ccccc2N2CCCCC2)C1=O (centres undefined)	none
Cc1ccc(CNC(=O)c2ccc(N(C)S(=O)(=O)c3ccccc3)cc2)cc1	Exocytosis inh 67 | Exocytosis CP01 inactive
COC(=O)C1=C(C)N(Cc2cccc(C(F)(F)F)c2)C(=NCc2ccc3c(c2)OCO3)NC1CCc1ccccc1 (centres undefined)	none (no result: CendR NRP1 mod, Exocytosis inh, V-ATPase pH)
CN(Cc1ccc2ccccc2c1)C(=O)c1ccc(C(F)(F)F)cc1	Exocytosis inh 60 | Exocytosis CP01 inactive
CCN(CC)c1cc(C)c2cc(NC(=O)c3cccs3)ccc2n1	Exocytosis inh 67 | Exocytosis CP01 inactive
Cc1ccc(C)c(NC(=O)c2cc(=O)c3ccccc3o2)c1	none
COc1ccc(OC)c(S(=O)(=O)Nc2ccc(O)c3ccccc23)c1	Exocytosis inh 85 | Exocytosis CP01 inactive
O=C(CNS(=O)(=O)c1cccc(F)c1)OCC(=O)N1CCCC1=O	none
Cc1ccc2nc3n(c(=O)c2c1)-c1ccccc1C(=O)NC3CC(C)C (centres undefined)	none (no result: CendR NRP1 mod, Exocytosis inh, V-ATPase pH)
CC1COCC(C)N1C1=C(Cl)C(=O)c2ccccc2C1=O (centres undefined)	Exocytosis inh 91 | Exocytosis CP01 60
CN1CCN(Cc2nc(N)nc(Nc3ccc4c(c3)OCCO4)n2)CC1	none
CCCCCCCCN1C(=O)[C@@H](CC(=O)N2CCSCC2)C[C@@]2(C(=O)OC)C1=C[C@H](C(C)(C)C)O[C@@H]2C	none (no result: CendR NRP1 mod, Exocytosis inh, V-ATPase pH)
